Results from ChEMBL document CHEMBL1148778, “Synthesis and characterization of nonsteroidal glucocorticoid receptor modulators for multiple myeloma” (J Med Chem, 2007).

How the values were obtained:
Glucocorticoid receptor [1] = molecular target: T1, Glucocorticoid receptor (Homo sapiens, UniProt P04150); experiment: Agonist activity at human GR expressed in CV1 cells by GRE activation assay; type: functional, cell-based, CV-1
T1 sequence (P04150 whole entry): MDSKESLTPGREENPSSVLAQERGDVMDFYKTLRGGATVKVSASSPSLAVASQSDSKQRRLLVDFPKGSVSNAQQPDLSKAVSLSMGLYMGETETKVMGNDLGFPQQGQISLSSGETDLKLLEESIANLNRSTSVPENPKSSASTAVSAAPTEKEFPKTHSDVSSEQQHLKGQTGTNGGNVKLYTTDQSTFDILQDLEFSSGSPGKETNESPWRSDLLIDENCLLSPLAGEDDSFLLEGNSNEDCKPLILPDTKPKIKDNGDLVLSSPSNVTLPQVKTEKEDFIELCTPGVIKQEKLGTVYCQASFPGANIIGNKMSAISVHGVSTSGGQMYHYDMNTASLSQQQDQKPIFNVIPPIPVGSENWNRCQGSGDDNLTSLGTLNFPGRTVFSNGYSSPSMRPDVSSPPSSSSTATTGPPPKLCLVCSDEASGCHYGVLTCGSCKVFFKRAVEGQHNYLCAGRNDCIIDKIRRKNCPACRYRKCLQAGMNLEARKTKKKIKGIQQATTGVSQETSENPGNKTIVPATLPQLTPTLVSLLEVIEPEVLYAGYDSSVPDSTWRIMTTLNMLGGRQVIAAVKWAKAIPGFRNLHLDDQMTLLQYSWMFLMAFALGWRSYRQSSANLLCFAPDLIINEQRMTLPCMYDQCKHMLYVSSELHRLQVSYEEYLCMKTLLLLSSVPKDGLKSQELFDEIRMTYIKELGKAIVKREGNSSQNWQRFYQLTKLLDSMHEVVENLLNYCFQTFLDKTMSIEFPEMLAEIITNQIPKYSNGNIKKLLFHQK

RPMI-8226 = experiment: Antiproliferative activity against human RPMI8226 cells after 4 days relative to Dexamethasone; type: functional
Progesterone receptor = molecular target: T2, Progesterone receptor (Homo sapiens, UniProt P06401); experiment: Binding affinity to PR
T2 sequence (P06401 whole entry): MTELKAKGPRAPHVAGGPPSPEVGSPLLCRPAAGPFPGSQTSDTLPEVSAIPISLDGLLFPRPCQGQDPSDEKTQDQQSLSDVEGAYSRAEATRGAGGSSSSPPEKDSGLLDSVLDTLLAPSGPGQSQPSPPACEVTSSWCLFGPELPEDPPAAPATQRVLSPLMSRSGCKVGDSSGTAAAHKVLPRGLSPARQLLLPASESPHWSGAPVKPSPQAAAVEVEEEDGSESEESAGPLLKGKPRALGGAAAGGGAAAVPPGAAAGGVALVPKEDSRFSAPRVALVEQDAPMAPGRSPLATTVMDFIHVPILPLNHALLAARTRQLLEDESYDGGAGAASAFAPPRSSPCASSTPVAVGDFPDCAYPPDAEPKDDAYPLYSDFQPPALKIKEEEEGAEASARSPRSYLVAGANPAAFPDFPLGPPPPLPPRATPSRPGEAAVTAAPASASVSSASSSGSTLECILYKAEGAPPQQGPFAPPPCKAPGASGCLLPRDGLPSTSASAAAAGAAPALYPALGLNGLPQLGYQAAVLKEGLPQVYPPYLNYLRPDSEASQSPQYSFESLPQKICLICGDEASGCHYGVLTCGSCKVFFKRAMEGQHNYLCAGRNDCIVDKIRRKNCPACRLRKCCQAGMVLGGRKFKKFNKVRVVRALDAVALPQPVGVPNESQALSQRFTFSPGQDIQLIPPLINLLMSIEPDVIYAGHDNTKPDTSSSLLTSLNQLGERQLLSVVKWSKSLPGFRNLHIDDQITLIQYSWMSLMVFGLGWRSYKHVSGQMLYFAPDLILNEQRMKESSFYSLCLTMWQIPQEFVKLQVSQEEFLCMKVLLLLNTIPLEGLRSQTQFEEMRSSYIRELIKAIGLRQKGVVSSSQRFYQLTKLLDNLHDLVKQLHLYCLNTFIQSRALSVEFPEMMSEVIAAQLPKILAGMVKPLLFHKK
Outline: (§1)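 Competitive binding assays on PR and MR. Values are means of at least three separate experiments, each with triplicate determinations, ± SEM. A value without SEM comes from a single determination.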

[2] = molecular target: T3, Mineralocorticoid receptor (Homo sapiens, UniProt P08235); experiment: Binding affinity to MR; outline: as §1
T3 sequence (P08235 whole entry): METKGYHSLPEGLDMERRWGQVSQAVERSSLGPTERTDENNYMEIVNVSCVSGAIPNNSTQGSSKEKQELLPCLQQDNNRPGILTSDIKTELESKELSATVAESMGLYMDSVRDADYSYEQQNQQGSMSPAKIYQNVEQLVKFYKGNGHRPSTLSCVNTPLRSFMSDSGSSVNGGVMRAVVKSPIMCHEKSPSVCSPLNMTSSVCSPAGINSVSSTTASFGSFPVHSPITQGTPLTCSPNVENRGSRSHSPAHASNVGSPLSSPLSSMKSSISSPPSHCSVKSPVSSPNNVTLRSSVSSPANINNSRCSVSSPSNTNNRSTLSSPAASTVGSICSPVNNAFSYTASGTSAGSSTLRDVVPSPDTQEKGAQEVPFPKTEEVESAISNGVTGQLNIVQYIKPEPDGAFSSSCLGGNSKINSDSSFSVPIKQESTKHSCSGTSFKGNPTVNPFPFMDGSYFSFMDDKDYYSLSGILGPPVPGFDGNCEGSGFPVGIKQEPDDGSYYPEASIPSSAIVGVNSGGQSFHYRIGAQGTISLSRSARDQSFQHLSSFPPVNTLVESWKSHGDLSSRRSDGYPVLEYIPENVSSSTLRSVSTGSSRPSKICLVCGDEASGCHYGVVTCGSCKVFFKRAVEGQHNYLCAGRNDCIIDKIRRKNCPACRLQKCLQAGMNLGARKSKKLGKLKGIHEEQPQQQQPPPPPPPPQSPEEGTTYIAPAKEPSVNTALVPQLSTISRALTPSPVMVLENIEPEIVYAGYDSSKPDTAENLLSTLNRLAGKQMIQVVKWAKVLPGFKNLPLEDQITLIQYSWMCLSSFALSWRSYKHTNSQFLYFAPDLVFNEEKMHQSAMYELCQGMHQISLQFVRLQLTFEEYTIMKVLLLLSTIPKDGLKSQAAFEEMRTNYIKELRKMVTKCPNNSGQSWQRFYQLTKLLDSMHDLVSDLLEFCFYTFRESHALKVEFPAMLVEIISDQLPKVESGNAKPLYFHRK

Glucocorticoid receptor [3] = molecular target: T1, Glucocorticoid receptor; experiment: Binding affinity to GR

EC50 (Glucocorticoid receptor [1]) [nM]	Ki (Progesterone receptor) [nM]	Ki [2] [nM]	Ki (Glucocorticoid receptor [3]) [nM]	Structure (SMILES)	Efficacy (RPMI-8226) [%]
0.2	190	10	0.2	COCc1ccsc1/C=C1\Oc2ccc(O)c(OC)c2-c2ccc3c(c21)C(C)=CC(C)(C)N3	98
0.2	1400	980	0.7	COc1c(O)ccc2c1-c1ccc3c(c1/C(=C/c1sccc1CO)O2)C(C)=CC(C)(C)N3	99

Structure (SMILES)	EC50 (Glucocorticoid receptor [1]) [nM]	Ki (Progesterone receptor) [nM]	Ki [2] [nM]	Ki (Glucocorticoid receptor [3]) [nM]	Efficacy (RPMI-8226) [%]
CO/N=C(\C)c1ccsc1/C=C1\Oc2ccc(O)c(OC)c2-c2ccc3c(c21)C(C)=CC(C)(C)N3	0.1	38	48	1.1	101
